# Experimental data as given in ChEMBL document CHEMBL1125908, “Substituted dihydrobenzopyran and dihydrobenzofuran thiazolidine-2,4-diones as hypoglycemic agents” (1991).
# Tests used:
# [1] = In vitro stimulation of 2-Deoxyglucose uptake in L6 myocytes from rat skeletal myoblasts at a concentration of 10 uM; format: functional
# Summary of the method: (§1)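 Rat L6 myoblasts grown 14 days in MEMalpha + 2% FBS to fuse into myocytes, then serum-depleted 5 h. Uptake of 0.1 mM [1-14C]2-deoxyglucose in Dulbecco's PBS (+Ca, Mg) for 10 min at room temperature, stopped by ice-cold saline washes. Cells dissolved in 0.1 M NaOH and scintillation counted. Reported relative to 1 µM insulin set at 1.0.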
# Mus musculus [2] = test: Compound was evaluated for in vivo for % glucose normalization in mice at a concentration of 5 mg/kg.; format: functional
# Summary of the method: (§2)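 Six- to eight-week-old C57BL/6J-ob/ob mice, acclimated 1 week, bled retroorbitally before treatment. Oral gavage once daily for four days in 0.25% (w/v) methylcellulose in water, unadjusted pH. Bled again 24 h after the fourth dose. Plasma glucose read by hexokinase UV method. Expressed as % normalization: vehicle = 0%, ciglitazone 50 mg/kg = 100%.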
# 3T3-L1 [3] = test: In vitro fold stimulation of glucose transporter protein in 3T3-L1 adipocytes at a concentration of 10 uM; format: functional, Mus musculus
# Summary of the method: (§3)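 Differentiated 3T3-L1 adipocytes (days 7–11 after start of differentiation) exposed to compound in DMEM + 10% FBS, 0.1% DMSO final, medium renewed with fresh drug after 24 h, total 48 h. Triton X-100/EDTA/DTT extracts dot-blotted, probed with affinity-purified rabbit anti-GLUT1 (0.5 μg/mL) then 125I goat anti-rabbit IgG, gamma-counted; transporter quantified against basal-extract standard curve, fold over DMSO control.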
# 3T3-L1 [4] = test: In vitro fold stimulation of glucose transporter protein in 3T3-L1 adipocytes at a concentration of 30 uM; format: functional, Mus musculus; summary of the method: as §3
# [5] = In vitro stimulation of 2-Deoxyglucose uptake in L6 myocytes from rat skeletal myoblasts at a concentration of 3 uM; format: functional; summary of the method: as §1
# Mus musculus [6] = test: Compound was evaluated for in vivo for % glucose normalization in mice at a concentration of 10 mg/kg.; format: functional; summary of the method: as §2
# [7] = In vitro stimulation of 2-Deoxyglucose uptake in L6 myocytes from rat skeletal myoblasts at a concentration of 30 uM; format: functional; summary of the method: as §1
# Mus musculus [8] = test: In vivo percent glucose normalization in mice at a concentration of 25 mg/kg; format: functional; summary of the method: as §2
# Mus musculus [9] = test: Compound was evaluated for in vivo for % glucose normalization in mice at a concentration of 2.5 mg/kg.; format: functional; summary of the method: as §2
smiles,measurement,setting,value
O=C1NC(=O)C(Cc2ccc3c(c2)CC[C@@H](Cc2ccccc2)O3)S1 (some centres undefined),2-DG uptake stimulation,[1],0.9
same,Glucose normalisation,Mus musculus [2],41%
same,GT fold stimulation,3T3-L1 [3],1.13
same,GT fold stimulation,3T3-L1 [4],1.17
same,2-DG uptake stimulation,[5],0.77
same,Glucose normalisation,Mus musculus [6],47%
same,2-DG uptake stimulation,[7],1.23
same,Glucose normalisation,Mus musculus [8],73%
O=C1NC(=O)C(Cc2ccc3c(c2)CCC(Cc2ccccc2)(Cc2ccccc2)O3)S1 (centres undefined),2-DG uptake stimulation,[1],0.86
same,GT fold stimulation,3T3-L1 [3],1.03
same,GT fold stimulation,3T3-L1 [4],1.23
same,2-DG uptake stimulation,[5],0.73
same,2-DG uptake stimulation,[7],0.44
same,Glucose normalisation,Mus musculus [8],12%
O=C1NC(=O)C(Cc2ccc3c(c2)CCC2(CCCC2)O3)S1 (centres undefined),2-DG uptake stimulation,[1],1.06
same,Glucose normalisation,Mus musculus [2],50%
same,GT fold stimulation,3T3-L1 [3],0.95
same,GT fold stimulation,3T3-L1 [4],1.1
same,2-DG uptake stimulation,[5],0.79
same,Glucose normalisation,Mus musculus [6],64%
same,Glucose normalisation,Mus musculus [9],0%
same,2-DG uptake stimulation,[7],1.18
same,Glucose normalisation,Mus musculus [8],52%
O=C1NC(=O)C(Cc2ccc3c(c2)CC2(CCCCC2)CO3)S1 (centres undefined),2-DG uptake stimulation,[1],1.27
same,GT fold stimulation,3T3-L1 [3],0.8
same,GT fold stimulation,3T3-L1 [4],1.23
same,2-DG uptake stimulation,[5],1.15
same,Glucose normalisation,Mus musculus [6],6%
same,2-DG uptake stimulation,[7],1.38
same,Glucose normalisation,Mus musculus [8],68%
O=C1NC(=O)C(Cc2ccc3c(c2)CCC(Cc2ccc(OCc4ccccc4)cc2)O3)S1 (centres undefined),2-DG uptake stimulation,[1],1.53
same,Glucose normalisation,Mus musculus [2],73%
same,GT fold stimulation,3T3-L1 [3],1.48
same,GT fold stimulation,3T3-L1 [4],1.59
same,2-DG uptake stimulation,[5],1.42
same,Glucose normalisation,Mus musculus [6],100%
same,Glucose normalisation,Mus musculus [9],19%
same,2-DG uptake stimulation,[7],1.34
same,Glucose normalisation,Mus musculus [8],95%
O=C1NC(=O)C(Cc2ccc3c(c2)CCC(Cc2ccc(O)cc2)O3)S1 (centres undefined),2-DG uptake stimulation,[1],1.24
same,GT fold stimulation,3T3-L1 [3],1.25
same,GT fold stimulation,3T3-L1 [4],1.34
same,2-DG uptake stimulation,[5],1.04
same,Glucose normalisation,Mus musculus [6],55%
same,2-DG uptake stimulation,[7],1.03
same,Glucose normalisation,Mus musculus [8],100%
O=C1NC(=O)C(Cc2ccc3c(c2)CCC(Cc2ccccn2)O3)S1 (centres undefined),2-DG uptake stimulation,[1],0.96
same,GT fold stimulation,3T3-L1 [3],1.48
same,GT fold stimulation,3T3-L1 [4],1.42
same,2-DG uptake stimulation,[5],0.76
same,Glucose normalisation,Mus musculus [6],49%
same,2-DG uptake stimulation,[7],0.96
same,Glucose normalisation,Mus musculus [8],74%
O=C1NC(=O)C(Cc2ccc3c(c2)CCC(c2ccccc2)O3)S1 (centres undefined),2-DG uptake stimulation,[1],0.95
same,GT fold stimulation,3T3-L1 [3],1.05
same,GT fold stimulation,3T3-L1 [4],1.37
same,2-DG uptake stimulation,[5],0.78
same,Glucose normalisation,Mus musculus [6],0%
same,2-DG uptake stimulation,[7],1.15
same,Glucose normalisation,Mus musculus [8],70%
CCC1(CC)CCc2cc(CC3SC(=O)NC3=O)ccc2O1 (centres undefined),2-DG uptake stimulation,[1],1.33
same,GT fold stimulation,3T3-L1 [3],1.08
same,GT fold stimulation,3T3-L1 [4],1.21
same,2-DG uptake stimulation,[5],1.01
same,2-DG uptake stimulation,[7],1.38
same,Glucose normalisation,Mus musculus [8],24%
O=C1NC(=O)C(Cc2ccc3c(c2)CCC2(CCCCCC2)O3)S1 (centres undefined),2-DG uptake stimulation,[1],0.99
same,GT fold stimulation,3T3-L1 [3],0.94
same,GT fold stimulation,3T3-L1 [4],1.12
same,2-DG uptake stimulation,[5],1.32
same,2-DG uptake stimulation,[7],0.43
same,Glucose normalisation,Mus musculus [8],0%
O=C1NC(=O)C(Cc2ccc3c(c2)CC[C@H](Cc2ccccc2)O3)S1 (some centres undefined) [ENGLITAZONE],2-DG uptake stimulation,[1],0.91
same,Glucose normalisation,Mus musculus [2],73%
same,GT fold stimulation,3T3-L1 [3],1.13
same,GT fold stimulation,3T3-L1 [4],1.24
same,2-DG uptake stimulation,[5],0.77
same,Glucose normalisation,Mus musculus [6],90%
same,Glucose normalisation,Mus musculus [9],31%
same,2-DG uptake stimulation,[7],1.27
same,Glucose normalisation,Mus musculus [8],88%
O=C1NC(=O)C(Cc2ccc3c(c2)CCC(C2CCCCC2)O3)S1 (centres undefined),2-DG uptake stimulation,[1],2.08
same,Glucose normalisation,Mus musculus [2],65%
same,GT fold stimulation,3T3-L1 [3],1.03
same,GT fold stimulation,3T3-L1 [4],1.23
same,2-DG uptake stimulation,[5],1.28
same,Glucose normalisation,Mus musculus [6],75%
same,Glucose normalisation,Mus musculus [9],5%
same,2-DG uptake stimulation,[7],2.23
same,Glucose normalisation,Mus musculus [8],69%
CC1(C2Cc3cc(CC4SC(=O)NC4=O)ccc3O2)CCCCC1 (centres undefined),2-DG uptake stimulation,[1],0.93
same,GT fold stimulation,3T3-L1 [3],1.11
same,GT fold stimulation,3T3-L1 [4],1.22
same,2-DG uptake stimulation,[5],0.8
same,Glucose normalisation,Mus musculus [6],33%
same,2-DG uptake stimulation,[7],1.67
same,Glucose normalisation,Mus musculus [8],80%
O=C1NC(=O)C(Cc2ccc3c(c2)CC(CC2CCCCC2)O3)S1 (centres undefined),2-DG uptake stimulation,[1],1.39
same,GT fold stimulation,3T3-L1 [3],1.14
same,GT fold stimulation,3T3-L1 [4],1.41
same,2-DG uptake stimulation,[5],0.88
same,2-DG uptake stimulation,[7],1.71
same,Glucose normalisation,Mus musculus [8],19%
O=C1NC(=O)C(Cc2ccc3c(c2)CC(C2CCCCC2)O3)S1 (centres undefined),2-DG uptake stimulation,[1],1.85
same,GT fold stimulation,3T3-L1 [3],1.25
same,GT fold stimulation,3T3-L1 [4],1.42
same,2-DG uptake stimulation,[5],1.1
same,2-DG uptake stimulation,[7],1.66
same,Glucose normalisation,Mus musculus [8],23%
O=C1NC(=O)C(Cc2ccc3c(c2)CCC(Cc2ccccc2)O3)S1 (centres undefined),2-DG uptake stimulation,[1],1.29
same,Glucose normalisation,Mus musculus [2],48%
same,GT fold stimulation,3T3-L1 [3],1.14
same,GT fold stimulation,3T3-L1 [4],1.48
same,2-DG uptake stimulation,[5],0.91
same,Glucose normalisation,Mus musculus [6],70%
same,Glucose normalisation,Mus musculus [9],29%
same,2-DG uptake stimulation,[7],1.14
same,Glucose normalisation,Mus musculus [8],91%
O=C1NC(=O)C(Cc2ccc3c(c2)CC(c2ccccc2)O3)S1 (centres undefined),2-DG uptake stimulation,[1],0.99
same,GT fold stimulation,3T3-L1 [3],1.14
same,GT fold stimulation,3T3-L1 [4],1.42
same,2-DG uptake stimulation,[5],0.76
same,Glucose normalisation,Mus musculus [6],6%
same,2-DG uptake stimulation,[7],1.3
same,Glucose normalisation,Mus musculus [8],85%
COc1ccc(CC2CCc3cc(CC4SC(=O)NC4=O)ccc3O2)cc1 (centres undefined),2-DG uptake stimulation,[1],1.15
same,Glucose normalisation,Mus musculus [2],10%
same,GT fold stimulation,3T3-L1 [3],1.08
same,GT fold stimulation,3T3-L1 [4],1.21
same,2-DG uptake stimulation,[5],0.92
same,Glucose normalisation,Mus musculus [6],68%
same,2-DG uptake stimulation,[7],0.69
same,Glucose normalisation,Mus musculus [8],85%
CC1(COc2ccc(CC3SC(=O)NC3=O)cc2)CCCCC1 (centres undefined) [CIGLITAZONE],2-DG uptake stimulation,[1],1.02
same,GT fold stimulation,3T3-L1 [3],1.49
same,GT fold stimulation,3T3-L1 [4],1.51
same,2-DG uptake stimulation,[5],0.82
same,Glucose normalisation,Mus musculus [6],52%
same,2-DG uptake stimulation,[7],0.68
same,Glucose normalisation,Mus musculus [8],84%
O=C1NC(=O)C(Cc2ccc3c(c2)CC(Cc2ccccc2)O3)S1 (centres undefined),2-DG uptake stimulation,[1],1.11
same,Glucose normalisation,Mus musculus [2],65%
same,GT fold stimulation,3T3-L1 [3],1.34
same,GT fold stimulation,3T3-L1 [4],1.51
same,2-DG uptake stimulation,[5],0.91
same,Glucose normalisation,Mus musculus [6],95%
same,Glucose normalisation,Mus musculus [9],0%
same,2-DG uptake stimulation,[7],1.51
same,Glucose normalisation,Mus musculus [8],100%
O=C1NC(=O)C(Cc2ccc3c(c2)CCC(CC2CCCCC2)O3)S1 (centres undefined),2-DG uptake stimulation,[1],1.55
same,GT fold stimulation,3T3-L1 [3],1.02
same,GT fold stimulation,3T3-L1 [4],1.28
same,2-DG uptake stimulation,[5],1.14
same,2-DG uptake stimulation,[7],0.68
same,Glucose normalisation,Mus musculus [8],7%
O=C1NC(=O)C(Cc2ccc3c(c2)C(Cc2ccccc2)CO3)S1 (centres undefined),2-DG uptake stimulation,[1],1.25
same,GT fold stimulation,3T3-L1 [3],1.09
same,GT fold stimulation,3T3-L1 [4],1.31
same,2-DG uptake stimulation,[5],0.85
same,2-DG uptake stimulation,[7],1.4
same,Glucose normalisation,Mus musculus [8],0%
O=C1NC(=O)C(Cc2ccc3c(c2)CCC2(CCCCC2)O3)S1 (centres undefined),2-DG uptake stimulation,[1],1.52
same,GT fold stimulation,3T3-L1 [3],0.97
same,GT fold stimulation,3T3-L1 [4],1.2
same,2-DG uptake stimulation,[5],0.97
same,2-DG uptake stimulation,[7],1.22
same,Glucose normalisation,Mus musculus [8],35%
O=C1NC(=O)C(Cc2ccc3c(c2)C(c2ccccc2)CO3)S1 (centres undefined),2-DG uptake stimulation,[1],1.24
same,GT fold stimulation,3T3-L1 [3],1.13
same,GT fold stimulation,3T3-L1 [4],1.19
same,2-DG uptake stimulation,[5],1.05
same,2-DG uptake stimulation,[7],1.42
same,Glucose normalisation,Mus musculus [8],32%
O=C1NC(=O)C(Cc2ccc3c(c2)CC2(CCCCC2)O3)S1 (centres undefined),2-DG uptake stimulation,[1],1.28
same,GT fold stimulation,3T3-L1 [3],1.15
same,GT fold stimulation,3T3-L1 [4],1.36
same,2-DG uptake stimulation,[5],0.85
same,2-DG uptake stimulation,[7],1.62
same,Glucose normalisation,Mus musculus [8],56%
